The values that follow come from ChEMBL document CHEMBL4261600 (Eur J Med Chem, 2018).

Assay [1] relates to Tyrosine-protein kinase ABL1 (Homo sapiens), P00519 [T315I]. The assay is described as follows: Binding affinity to human phosphorylated ABL1 T315I mutant (S229 to K512 residues) expressed in mammalian expression system assessed as remaining unbound target protein level at 1000 nM by Kinomescan method relative to control. The method in brief: (§1)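 Single-point competition binding screen across a panel of 468 kinases and mutants, with the inhibitor at 1 μM. Binding is read out as percent of a DMSO control, and targets below 1 percent control were classed as strong binders.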

Assay [2] has as its target Bone morphogenetic protein receptor type-2 (Homo sapiens) (UniProt Q13873). As to the kind of experiment: Binding affinity to wild-type human partial length BMPR2 (R179 to Q526 residues) expressed in mammalian expression system assessed as remaining unbound target protein level at 1000 nM by Kinomescan method relative to control. The method in brief:
(§2)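 Profiled in a KINOMEscan binding panel with the inhibitor at a single concentration of 1 μM. Binding to each kinase was read out as percent of control, relative to a DMSO control. Strong binders were defined as those with a percent control value below 1.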

Assay [3] addresses Dual specificity protein kinase CLK1 (Homo sapiens) (UniProt P49759). As to the kind of experiment: Binding affinity to wild-type human full length CLK1 (M1 to I484 residues) expressed in bacterial expression system assessed as remaining unbound target protein level at 1000 nM by Kinomescan method relative to control. The gist of the method: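 KINOMEscan competitive binding profile at 1 μM inhibitor. Remaining target binding reported as percent of DMSO control.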

For assay [4], the system named is Epidermal growth factor receptor (Homo sapiens), P00533 [G719S]. The assay is described as follows: Binding affinity to human partial length EGFR G719S mutant (R669 to V1011 residues) expressed in bacterial expression system assessed as remaining unbound target protein level at 1000 nM by Kinomescan method relative to control. The method in brief: (§3)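 KINOMEscan competition-binding profiling across the panel of 468 kinases and mutants, with inhibitor tested at 1 μM. Binding is expressed as percent of control, with DMSO as the reference control.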

Assay [5] concerns the target Mitogen-activated protein kinase 6 (Homo sapiens) (UniProt Q16659). As to the kind of experiment: Binding affinity to wild-type human partial length ERK3 (M1 to P413 residues) expressed in bacterial expression system assessed as remaining unbound target protein level at 1000 nM by Kinomescan method relative to control.
Assay [6] has as its target Tyrosine-protein kinase FRK (Homo sapiens) (UniProt P42685). The assay is described as follows: Binding affinity to wild-type human partial length FRK (A215 to F503 residues) expressed in bacterial expression system assessed as remaining unbound target protein level at 1000 nM by Kinomescan method relative to control.
Assay [7] concerns the target Tyrosine-protein kinase JAK1 (Homo sapiens) (UniProt P23458). The assay is described as follows: Binding affinity to wild-type human partial length JAK1 JH2 pseudokinase domain (R537 to D855 residues) expressed in mammalian expression system assessed as remaining unbound target protein level at 1000 nM by Kinomescan method relative to control. The gist of the method:
(§4)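 KINOMEscan binding panel of 468 kinases/mutants. Inhibitor was tested at a single concentration of 1 μM. Binding is reported as percent of control, defined relative to a DMSO control.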

Assay [8] relates to Mast/stem cell growth factor receptor Kit (Homo sapiens), P10721 [V559D,T670I]. As to the kind of experiment: Binding affinity to human partial length KIT V559D/T670I double mutant (Y545 to D952 residues) expressed in bacterial expression system assessed as remaining unbound target protein level at 1000 nM by Kinomescan method relative to control. The gist of the method: as §3
Chain of Mast/stem cell growth factor receptor Kit (Homo sapiens), P10721 [V559D,T670I] (P10721 whole entry V559D/T670I, the tested form may be a part): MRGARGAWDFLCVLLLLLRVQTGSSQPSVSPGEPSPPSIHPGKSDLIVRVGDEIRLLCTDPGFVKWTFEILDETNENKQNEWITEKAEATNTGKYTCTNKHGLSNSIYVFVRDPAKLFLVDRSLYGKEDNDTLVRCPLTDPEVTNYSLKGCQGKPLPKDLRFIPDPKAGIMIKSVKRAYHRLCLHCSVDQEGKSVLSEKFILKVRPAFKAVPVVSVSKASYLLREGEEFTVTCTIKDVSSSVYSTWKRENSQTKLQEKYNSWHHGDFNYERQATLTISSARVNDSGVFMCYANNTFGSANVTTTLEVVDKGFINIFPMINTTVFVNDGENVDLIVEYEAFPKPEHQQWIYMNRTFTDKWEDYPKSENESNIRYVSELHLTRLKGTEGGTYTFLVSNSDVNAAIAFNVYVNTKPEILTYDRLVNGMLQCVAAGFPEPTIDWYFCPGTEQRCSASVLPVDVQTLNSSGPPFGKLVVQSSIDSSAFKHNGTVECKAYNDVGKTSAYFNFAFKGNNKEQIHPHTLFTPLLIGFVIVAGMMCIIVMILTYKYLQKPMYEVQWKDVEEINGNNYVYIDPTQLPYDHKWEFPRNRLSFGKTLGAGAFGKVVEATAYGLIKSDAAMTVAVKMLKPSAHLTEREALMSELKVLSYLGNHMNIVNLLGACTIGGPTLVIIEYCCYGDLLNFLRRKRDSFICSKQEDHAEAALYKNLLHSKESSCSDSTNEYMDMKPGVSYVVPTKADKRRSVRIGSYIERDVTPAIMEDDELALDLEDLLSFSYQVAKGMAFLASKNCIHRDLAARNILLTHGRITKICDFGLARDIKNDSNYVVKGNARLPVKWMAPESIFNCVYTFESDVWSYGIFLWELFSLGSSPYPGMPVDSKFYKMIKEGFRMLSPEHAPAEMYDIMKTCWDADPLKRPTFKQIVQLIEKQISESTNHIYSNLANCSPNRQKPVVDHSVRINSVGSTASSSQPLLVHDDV

Assay [9] deals with Mitogen-activated protein kinase kinase kinase 2 (Homo sapiens) (UniProt Q9Y2U5). As to the kind of experiment: Binding affinity to wild-type human partial length MAP3K2 (S315 to H619 residues) expressed in mammalian expression system assessed as remaining unbound target protein level at 1000 nM by Kinomescan method relative to control. The gist of the method: as §4
For assay [10], the target named is MAP kinase-activated protein kinase 2 (Homo sapiens) (UniProt P49137). As to the kind of experiment: Binding affinity to wild-type human partial length MAPKAPK2 (V48 to D345 residues) expressed in bacterial expression system assessed as remaining unbound target protein level at 1000 nM by Kinomescan method relative to control. The method in brief:
as §4

Assay [11] has as its target Dual specificity mitogen-activated protein kinase kinase 5 (Homo sapiens) (UniProt Q13163). The assay is described as follows: Binding affinity to wild-type human partial length MEK5 (L98 to P448 residues) expressed in mammalian expression system assessed as remaining unbound target protein level at 1000 nM by Kinomescan method relative to control. The gist of the method: as §4

Assay [12] concerns the target Dual specificity mitogen-activated protein kinase kinase 6 (Homo sapiens) (UniProt P52564). As to the kind of experiment: Binding affinity to wild-type human partial length MEK6 (K36 to D334 residues) expressed in bacterial expression system assessed as remaining unbound target protein level at 1000 nM by Kinomescan method relative to control. The gist of the method: as §4

The target of assay [13] is MAP kinase-interacting serine/threonine-protein kinase 1 (Homo sapiens) (UniProt Q9BUB5). The assay is described as follows: Binding affinity to wild-type human full length MKNK1 (M1 to L424 residues) expressed in mammalian expression system assessed as remaining unbound target protein level at 1000 nM by Kinomescan method relative to control. The method in brief: as §1
Chain of MAP kinase-interacting serine/threonine-protein kinase 1 (Homo sapiens) (Q9BUB5 whole entry, looked up, the tested form may be a part): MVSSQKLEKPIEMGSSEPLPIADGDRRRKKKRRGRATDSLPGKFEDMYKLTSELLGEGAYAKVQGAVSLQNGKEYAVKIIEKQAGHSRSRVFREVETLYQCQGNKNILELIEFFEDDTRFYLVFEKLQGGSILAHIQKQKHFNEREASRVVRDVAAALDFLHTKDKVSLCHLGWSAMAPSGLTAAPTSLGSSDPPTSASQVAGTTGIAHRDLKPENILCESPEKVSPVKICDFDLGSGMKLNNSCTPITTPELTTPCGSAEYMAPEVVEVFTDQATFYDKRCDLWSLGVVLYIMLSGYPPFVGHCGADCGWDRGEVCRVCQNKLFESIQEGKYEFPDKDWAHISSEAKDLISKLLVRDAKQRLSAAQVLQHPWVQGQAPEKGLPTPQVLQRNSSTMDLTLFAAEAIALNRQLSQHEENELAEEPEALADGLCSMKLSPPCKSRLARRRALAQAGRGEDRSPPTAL

Assay [14] deals with Serine/threonine-protein kinase 24 (Homo sapiens) (UniProt Q9Y6E0). As to the kind of experiment: Binding affinity to wild-type human partial length MST3 (A30 to S311 residues) expressed in bacterial expression system assessed as remaining unbound target protein level at 1000 nM by Kinomescan method relative to control.
In assay [15] the target is Myosin-IIIa (Homo sapiens) (UniProt Q8NEV4). The assay is described as follows: Binding affinity to wild-type human partial length MYO3A (M1 to K338 residues) expressed in bacterial expression system assessed as remaining unbound target protein level at 1000 nM by Kinomescan method relative to control.
Assay [16] concerns the target Phosphatidylinositol 5-phosphate 4-kinase type-2 beta (Homo sapiens) (UniProt P78356). As to the kind of experiment: Binding affinity to wild-type human full length PIP5K2B (M1 to T416 residues) expressed in bacterial expression system assessed as remaining unbound target protein level at 1000 nM by Kinomescan method relative to control. The method in brief: as §2

For assay [17], the target named is Receptor-interacting serine/threonine-protein kinase 2 (Homo sapiens) (UniProt O43353). As to the kind of experiment: Binding affinity to wild-type human partial length RIPK2 (M1 to K310 residues) expressed in bacterial expression system assessed as remaining unbound target protein level at 1000 nM by Kinomescan method relative to control.
Assay [18] concerns the target Receptor-interacting serine/threonine-protein kinase 4 (Homo sapiens) (UniProt P57078). The assay is described as follows: Binding affinity to wild-type human partial length RIPK4 (M1 to V303 residues) expressed in mammalian expression system assessed as remaining unbound target protein level at 1000 nM by Kinomescan method relative to control.
Assay [19] addresses Dual serine/threonine and tyrosine protein kinase (Homo sapiens) (UniProt Q6XUX3). The assay is described as follows: Binding affinity to wild-type human full length RIPK5 (M1 to T929 residues) expressed in mammalian expression system assessed as remaining unbound target protein level at 1000 nM by Kinomescan method relative to control. The method in brief: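 KINOMEscan competition binding profile across a panel of 468 kinases and mutants, with the inhibitor tested at a single concentration of 1 μM. Binding is reported as percent of control, meaning signal relative to a DMSO control.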

Chain of Bone morphogenetic protein receptor type-2 (Homo sapiens) (Q13873 whole entry, the tested form may be a part): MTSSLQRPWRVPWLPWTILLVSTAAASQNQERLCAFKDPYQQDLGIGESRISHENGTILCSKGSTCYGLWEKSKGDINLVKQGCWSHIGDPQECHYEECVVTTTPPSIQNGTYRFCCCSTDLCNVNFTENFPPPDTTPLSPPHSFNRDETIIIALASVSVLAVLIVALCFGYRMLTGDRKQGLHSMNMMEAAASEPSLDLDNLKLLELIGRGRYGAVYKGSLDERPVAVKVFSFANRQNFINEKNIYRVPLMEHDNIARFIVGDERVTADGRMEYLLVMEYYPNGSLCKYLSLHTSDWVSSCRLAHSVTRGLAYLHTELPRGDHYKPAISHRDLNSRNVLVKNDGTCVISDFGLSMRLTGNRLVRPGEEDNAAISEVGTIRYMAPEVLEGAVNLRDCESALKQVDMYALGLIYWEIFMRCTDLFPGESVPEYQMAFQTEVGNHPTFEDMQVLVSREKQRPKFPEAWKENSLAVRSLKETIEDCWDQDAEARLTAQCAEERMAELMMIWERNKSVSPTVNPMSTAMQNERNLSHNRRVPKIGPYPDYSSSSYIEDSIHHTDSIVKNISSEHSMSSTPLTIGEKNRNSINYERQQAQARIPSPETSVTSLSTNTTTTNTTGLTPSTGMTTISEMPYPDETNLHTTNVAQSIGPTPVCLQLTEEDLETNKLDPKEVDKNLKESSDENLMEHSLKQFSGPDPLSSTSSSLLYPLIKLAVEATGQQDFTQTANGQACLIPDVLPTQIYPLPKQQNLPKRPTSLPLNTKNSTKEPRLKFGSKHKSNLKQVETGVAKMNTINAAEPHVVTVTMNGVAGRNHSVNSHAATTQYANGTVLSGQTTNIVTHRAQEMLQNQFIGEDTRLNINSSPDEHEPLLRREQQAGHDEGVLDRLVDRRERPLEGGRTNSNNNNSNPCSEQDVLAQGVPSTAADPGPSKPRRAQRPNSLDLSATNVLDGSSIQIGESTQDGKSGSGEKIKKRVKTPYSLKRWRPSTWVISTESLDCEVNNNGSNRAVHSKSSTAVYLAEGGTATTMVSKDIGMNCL
Chain of Dual specificity mitogen-activated protein kinase kinase 5 (Homo sapiens) (Q13163 whole entry, the tested form may be a part): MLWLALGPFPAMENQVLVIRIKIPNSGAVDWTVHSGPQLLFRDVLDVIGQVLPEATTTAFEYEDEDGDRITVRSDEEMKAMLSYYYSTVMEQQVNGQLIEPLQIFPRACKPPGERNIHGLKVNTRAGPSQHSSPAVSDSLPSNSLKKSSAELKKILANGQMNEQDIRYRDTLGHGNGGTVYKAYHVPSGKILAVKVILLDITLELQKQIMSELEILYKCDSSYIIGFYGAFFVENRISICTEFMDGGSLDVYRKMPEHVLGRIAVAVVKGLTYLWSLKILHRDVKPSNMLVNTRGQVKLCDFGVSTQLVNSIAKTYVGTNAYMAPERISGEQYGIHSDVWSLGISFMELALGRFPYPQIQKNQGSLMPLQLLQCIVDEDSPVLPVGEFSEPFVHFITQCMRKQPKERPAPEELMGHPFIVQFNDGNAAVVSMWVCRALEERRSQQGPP
Chain of MAP kinase-activated protein kinase 2 (Homo sapiens) (P49137 whole entry, looked up, the tested form may be a part): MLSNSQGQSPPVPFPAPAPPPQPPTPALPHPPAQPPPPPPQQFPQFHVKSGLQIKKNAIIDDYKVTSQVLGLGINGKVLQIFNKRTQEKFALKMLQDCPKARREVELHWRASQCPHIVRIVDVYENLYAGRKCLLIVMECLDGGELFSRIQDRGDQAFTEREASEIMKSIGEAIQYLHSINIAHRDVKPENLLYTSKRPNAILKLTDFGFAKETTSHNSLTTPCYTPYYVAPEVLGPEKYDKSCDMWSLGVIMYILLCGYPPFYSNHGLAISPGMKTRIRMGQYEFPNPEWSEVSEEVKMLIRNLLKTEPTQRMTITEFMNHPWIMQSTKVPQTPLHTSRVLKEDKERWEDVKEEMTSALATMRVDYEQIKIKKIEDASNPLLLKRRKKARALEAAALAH
Chain of Phosphatidylinositol 5-phosphate 4-kinase type-2 beta (Homo sapiens) (P78356 whole entry, the tested form may be a part): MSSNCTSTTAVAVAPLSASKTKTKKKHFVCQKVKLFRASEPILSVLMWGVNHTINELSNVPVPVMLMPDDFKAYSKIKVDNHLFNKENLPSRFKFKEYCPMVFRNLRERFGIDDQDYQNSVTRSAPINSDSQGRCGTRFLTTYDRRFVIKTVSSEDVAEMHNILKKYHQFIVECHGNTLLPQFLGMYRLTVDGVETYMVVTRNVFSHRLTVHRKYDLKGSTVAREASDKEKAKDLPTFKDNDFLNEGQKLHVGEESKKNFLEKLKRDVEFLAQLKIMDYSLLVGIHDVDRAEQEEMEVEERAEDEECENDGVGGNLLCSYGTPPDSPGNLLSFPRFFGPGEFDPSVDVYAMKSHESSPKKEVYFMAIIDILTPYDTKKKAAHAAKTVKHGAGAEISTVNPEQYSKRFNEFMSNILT
Chain of Receptor-interacting serine/threonine-protein kinase 4 (Homo sapiens) (P57078 whole entry, the tested form may be a part): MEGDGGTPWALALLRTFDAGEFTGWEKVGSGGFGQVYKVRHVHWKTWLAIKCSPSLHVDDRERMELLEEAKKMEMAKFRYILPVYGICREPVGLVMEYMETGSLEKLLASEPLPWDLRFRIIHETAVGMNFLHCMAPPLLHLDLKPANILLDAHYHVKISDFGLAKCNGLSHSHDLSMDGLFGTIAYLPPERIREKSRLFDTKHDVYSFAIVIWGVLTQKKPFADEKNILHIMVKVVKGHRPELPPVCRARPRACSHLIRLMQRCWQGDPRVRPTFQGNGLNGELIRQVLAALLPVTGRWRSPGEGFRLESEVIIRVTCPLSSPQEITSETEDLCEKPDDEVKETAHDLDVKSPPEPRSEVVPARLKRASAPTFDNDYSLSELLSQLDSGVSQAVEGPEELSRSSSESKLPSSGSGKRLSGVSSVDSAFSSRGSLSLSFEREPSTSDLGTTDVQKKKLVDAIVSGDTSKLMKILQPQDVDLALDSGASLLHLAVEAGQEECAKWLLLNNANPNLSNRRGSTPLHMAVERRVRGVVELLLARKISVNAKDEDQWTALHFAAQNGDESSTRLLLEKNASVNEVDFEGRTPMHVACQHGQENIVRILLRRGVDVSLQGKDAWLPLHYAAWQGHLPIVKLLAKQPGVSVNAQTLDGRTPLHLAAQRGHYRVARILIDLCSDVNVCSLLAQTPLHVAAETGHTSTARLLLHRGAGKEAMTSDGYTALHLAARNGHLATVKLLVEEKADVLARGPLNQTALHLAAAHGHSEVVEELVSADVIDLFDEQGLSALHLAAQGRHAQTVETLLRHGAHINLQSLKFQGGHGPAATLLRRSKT
Chain of Dual specificity mitogen-activated protein kinase kinase 6 (Homo sapiens) (P52564 whole entry, the tested form may be a part): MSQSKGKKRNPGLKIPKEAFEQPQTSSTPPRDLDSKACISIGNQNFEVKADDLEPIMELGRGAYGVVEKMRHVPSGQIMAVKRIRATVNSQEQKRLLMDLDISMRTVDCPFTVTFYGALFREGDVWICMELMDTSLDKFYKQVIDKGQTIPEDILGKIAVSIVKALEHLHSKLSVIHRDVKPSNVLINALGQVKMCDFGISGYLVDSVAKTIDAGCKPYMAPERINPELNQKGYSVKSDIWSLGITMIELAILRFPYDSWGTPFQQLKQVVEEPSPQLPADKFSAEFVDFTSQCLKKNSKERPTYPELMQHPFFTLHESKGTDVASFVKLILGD

`COCCN[C@H]1CC[C@H](Nc2cc(-c3csc(NCC4(C#N)CCOCC4)n3)c(Cl)cn2)CC1`: the Activity in assay [1] is 95%; in assay [2], 100%; in [3], 18%; in [4], 82%; in assay [5], 88%; in assay [6], 96%. In addition, the Activity in [7] worked out at 57%; in assay [8] it was 89%; in assay [9] it was 74%; in [10] it was 99%; in assay [11], 81%; in assay [12], 68%. Also, the Activity in assay [13] was found to be 100%; in assay [14] it was 90%; in assay [15], 100%; in assay [16], 100%; in [17], 96%; in assay [18] it was 100%. For the same compound, the Activity in [19] came out at 95%.
